In experiment [1] the target is T1, Ectonucleoside triphosphate diphosphohydrolase 2 (Homo sapiens) (UniProt Q9Y5L3).
T1 sequence (whole entry): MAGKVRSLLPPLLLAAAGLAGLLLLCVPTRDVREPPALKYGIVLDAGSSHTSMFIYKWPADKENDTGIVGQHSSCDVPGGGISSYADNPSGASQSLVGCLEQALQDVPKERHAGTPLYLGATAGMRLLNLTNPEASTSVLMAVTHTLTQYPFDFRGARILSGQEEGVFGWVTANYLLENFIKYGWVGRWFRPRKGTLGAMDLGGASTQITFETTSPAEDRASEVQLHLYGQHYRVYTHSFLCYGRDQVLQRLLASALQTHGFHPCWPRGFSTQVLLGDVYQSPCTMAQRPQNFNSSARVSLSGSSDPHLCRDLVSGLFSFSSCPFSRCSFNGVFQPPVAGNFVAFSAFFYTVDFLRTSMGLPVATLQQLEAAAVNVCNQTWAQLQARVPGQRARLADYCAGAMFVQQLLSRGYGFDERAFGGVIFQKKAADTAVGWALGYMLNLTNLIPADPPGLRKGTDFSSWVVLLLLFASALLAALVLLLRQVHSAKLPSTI
Briefly: Activity of human NTPDase 2 expressed in human 293T cells assessed as drug hydrolysis at 100 uM after 20 mins relative to ATP. Further details: scale not given: the % may be the effect or the level left. Format: cell-based. Put shortly:
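Human NTPDase1, 2, 3 or 8 in crude extracts of transfected 293T cells, pre-incubated 3 min at 37 °C in Tris-Ringer buffer pH 7.4. […] Untransfected-cell extract activity subtracted.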

Experiment [2] concerns the target T2, Ectonucleotide pyrophosphatase/phosphodiesterase family member 1 (Homo sapiens) (UniProt P22413).
T2 sequence (whole entry): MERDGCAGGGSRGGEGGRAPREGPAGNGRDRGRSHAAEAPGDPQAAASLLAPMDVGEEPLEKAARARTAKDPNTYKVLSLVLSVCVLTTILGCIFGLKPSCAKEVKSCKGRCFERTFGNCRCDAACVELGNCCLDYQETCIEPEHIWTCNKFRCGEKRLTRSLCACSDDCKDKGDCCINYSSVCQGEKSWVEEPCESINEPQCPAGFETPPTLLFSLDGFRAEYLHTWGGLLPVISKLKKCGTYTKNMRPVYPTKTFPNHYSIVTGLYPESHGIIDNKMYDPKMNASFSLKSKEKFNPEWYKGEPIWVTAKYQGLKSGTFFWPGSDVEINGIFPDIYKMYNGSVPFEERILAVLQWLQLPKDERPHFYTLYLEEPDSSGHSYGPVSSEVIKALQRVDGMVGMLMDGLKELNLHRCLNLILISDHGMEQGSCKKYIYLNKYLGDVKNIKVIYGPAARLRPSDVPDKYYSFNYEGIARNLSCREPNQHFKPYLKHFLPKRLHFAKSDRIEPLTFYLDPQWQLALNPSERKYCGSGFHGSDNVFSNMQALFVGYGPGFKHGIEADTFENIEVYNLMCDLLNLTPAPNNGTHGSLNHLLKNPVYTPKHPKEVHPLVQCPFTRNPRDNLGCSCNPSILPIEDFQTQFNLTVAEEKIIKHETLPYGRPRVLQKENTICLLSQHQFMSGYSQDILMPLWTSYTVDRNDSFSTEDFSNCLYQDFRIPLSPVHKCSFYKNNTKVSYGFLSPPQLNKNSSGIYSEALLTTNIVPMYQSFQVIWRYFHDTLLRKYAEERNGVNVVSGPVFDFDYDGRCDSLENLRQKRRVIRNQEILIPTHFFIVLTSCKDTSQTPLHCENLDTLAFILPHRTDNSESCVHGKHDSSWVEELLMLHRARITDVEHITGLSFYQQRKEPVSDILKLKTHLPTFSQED
Briefly: Activity of human NPP1 expressed in human 293T cells assessed as drug hydrolysis at 100 uM after 20 mins by reverse-phase HPLC relative to p-nitrophenyl-thymidine-5-monophosphate. Format: cell-based. Further details: scale not given: the % may be the effect or the level left. In outline: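 Crude extract of 293T cells transfected with human NPP1 or NPP3, pre-incubated 3 min at 37 °C in 1 mM CaCl2, 140 mM NaCl, 5 mM KCl, 50 mM Tris pH 8.5. Substrate at 100 µM final for 20 min, stopped in ice-cold perchloric acid and neutralized with KOH. Loss of analogue quantified by reverse-phase HPLC with ion-pair phosphate mobile phase pH 7.0. pnp-TMP (p-nitrophenol at 410 nm) served as the 100% reference.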

The target of experiment [3] is T3, P2Y purinoceptor 4 (Homo sapiens, UniProt P51582). Briefly: Agonist activity at human P2Y4 receptor expressed in human 1321N1 cells assessed as increase in intracellular calcium concentration by dual-excitation spectrofluorimetric analysis. In kind it is functional, cell-based. Put shortly: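 1321N1 astrocytoma cells stably expressing the receptor (turkey P2Y1, human P2Y2, human P2Y4, rat P2Y6) were grown with G-418 selection. Fura-2-loaded cell suspensions were exposed at 37 °C in 10 mM HEPES-buffered saline pH 7.4 with 1 mM CaCl2 and 1 mM MgCl2. Peak [Ca2+]i rise was measured over a range of concentrations to derive EC50.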
Background: Calcium assays in cells follow changes in intracellular calcium, usually with a dye or a luminescent sensor.

For experiment [4], the target named is P2Y purinoceptor 1 (Meleagris gallopavo) (UniProt P49652). Briefly: Antagonist activity at turkey P2Y1 receptor expressed in human 1321N1 cells assessed as inhibition of 2-MeS-ADP-induced increase in intracellular calcium concentration by dual-excitation spectrofluorimetric analysis. Format: functional, cell-based. In outline: (§1)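 Fura-2-loaded suspensions of stably transfected 1321N1 cells were assayed at 37 °C in HEPES-buffered saline pH 7.4 with 1 mM Ca2+ and Mg2+. […] [Ca2+]i was read by dual-excitation spectrofluorometry.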

The target of experiment [5] is T3, P2Y purinoceptor 4. Briefly: Antagonist activity at human P2Y4 receptor expressed in human 1321N1 cells assessed as inhibition of UTP-induced increase in intracellular calcium concentration by dual-excitation spectrofluorimetric analysis. In kind it is functional, cell-based. Put shortly: as §1
For experiment [6], the target named is P2Y purinoceptor 6 (Rattus norvegicus) (UniProt Q63371). Briefly: Antagonist activity at rat P2Y6 receptor expressed in human 1321N1 cells assessed as inhibition of UDP-induced increase in intracellular calcium concentration by dual-excitation spectrofluorimetric analysis. Format: functional, cell-based. Put shortly:
as §1

Experiment [7] has as its target P2Y purinoceptor 1 (Meleagris gallopavo) (UniProt P49652). Briefly: Agonist activity at turkey P2Y1 receptor expressed in human 1321N1 cells assessed as increase in intracellular calcium concentration by dual-excitation spectrofluorimetric analysis. In kind it is functional, cell-based.

Calls of active or inactive are those of the source. The calls are words filed in the database; no cut-off is given here.

For five compounds, Activity results are on record in ChEMBL document CHEMBL1137702, “Identification of hydrolytically stable and selective P2Y(1) receptor agonists” (Eur J Med Chem, 2009).

Chain of P2Y purinoceptor 1 (Meleagris gallopavo) (P49652 whole entry): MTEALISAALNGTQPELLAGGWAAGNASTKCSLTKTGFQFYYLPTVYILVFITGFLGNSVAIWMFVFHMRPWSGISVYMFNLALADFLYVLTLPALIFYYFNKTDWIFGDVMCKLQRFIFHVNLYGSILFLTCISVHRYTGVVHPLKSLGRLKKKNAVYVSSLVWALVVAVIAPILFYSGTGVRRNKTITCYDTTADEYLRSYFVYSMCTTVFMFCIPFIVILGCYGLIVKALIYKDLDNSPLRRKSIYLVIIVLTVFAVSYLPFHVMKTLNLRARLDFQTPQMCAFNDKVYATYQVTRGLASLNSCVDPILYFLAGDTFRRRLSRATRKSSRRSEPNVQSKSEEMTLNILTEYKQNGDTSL
T3 sequence (P51582 whole entry): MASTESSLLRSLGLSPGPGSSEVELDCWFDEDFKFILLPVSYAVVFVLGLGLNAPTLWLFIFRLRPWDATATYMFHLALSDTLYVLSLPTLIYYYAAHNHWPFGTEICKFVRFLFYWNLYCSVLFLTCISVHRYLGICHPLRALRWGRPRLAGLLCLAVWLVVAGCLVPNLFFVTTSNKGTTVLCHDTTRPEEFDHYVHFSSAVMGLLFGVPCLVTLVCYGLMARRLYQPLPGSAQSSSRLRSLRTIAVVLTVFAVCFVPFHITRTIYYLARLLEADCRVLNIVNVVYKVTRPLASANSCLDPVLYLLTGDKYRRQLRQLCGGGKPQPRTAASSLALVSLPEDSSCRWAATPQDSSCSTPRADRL
Chain of P2Y purinoceptor 6 (Rattus norvegicus) (Q63371 whole entry): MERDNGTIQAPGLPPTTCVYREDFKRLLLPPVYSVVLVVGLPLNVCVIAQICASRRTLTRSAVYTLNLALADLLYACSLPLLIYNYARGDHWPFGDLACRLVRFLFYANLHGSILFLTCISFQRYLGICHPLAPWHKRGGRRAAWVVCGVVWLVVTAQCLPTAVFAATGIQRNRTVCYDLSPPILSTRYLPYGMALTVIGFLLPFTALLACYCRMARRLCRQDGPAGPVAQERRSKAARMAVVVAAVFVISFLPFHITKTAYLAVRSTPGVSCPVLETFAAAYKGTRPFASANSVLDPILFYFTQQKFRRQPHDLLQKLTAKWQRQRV

In the case of `CSc1nc(N)c2ncn([C@@H]3O[C@H](COP(=O)(O)OP(=O)(O)CP(=O)(O)O)[C@@H](O)[C@H]3O)c2n1`, the Activity came out at 2% in experiment [1] and 23% in experiment [2]. Besides, the outcome (on P2Y purinoceptor 4 [3]; in experiment [4]; on P2Y purinoceptor 4 [5]; in experiment [6]) was inactive.
As for `BP(=O)(OC[C@H]1O[C@@H](n2cnc3c(N)ncnc32)[C@H](O)[C@@H]1O)OP(=O)(O)CP(=O)(O)O` (some centres not stated), the Activity in experiment [1] stood at 1%; in experiment [2], 0%. Besides, the result (in experiment [7]; on P2Y purinoceptor 4 [3]; at P2Y purinoceptor 4 [5]; in experiment [6]) was inactive.
`BP(=O)(OC[C@H]1O[C@@H](n2cnc3c(N)nc(SC)nc32)[C@H](O)[C@@H]1O)OP(=O)(O)CP(=O)(O)O` (single isomer, unassigned; diastereomer A): the Activity in experiment [1] came out at 1%; in experiment [2] it was 0%. Moreover, the result (in experiment [7]; on P2Y purinoceptor 4 [3]; in experiment [4]; at P2Y purinoceptor 4 [5]; in experiment [6]) was inactive.
For `BP(=O)(OC[C@H]1O[C@@H](n2cnc3c(N)nc(SC)nc32)[C@H](O)[C@@H]1O)OP(=O)(O)CP(=O)(O)O` (single isomer, unassigned; diastereomer B), the Activity in experiment [1] is 1%; in experiment [2] it was under 1%. Further, the result (on P2Y purinoceptor 4 [3]; in experiment [4]; at P2Y purinoceptor 4 [5]; in experiment [6]) was inactive.
Turning to `BP(=O)(OC[C@H]1O[C@@H](n2cnc3c(N)ncnc32)[C@H](O)[C@@H]1O)OP(=O)(O)CP(=O)(O)O` (single isomer, unassigned; diastereomer B), the Activity in experiment [1] was found to be 0%; in experiment [2], 4%. For the same compound, the outcome (in experiment [7]; on P2Y purinoceptor 4 [3]; in experiment [4]; on P2Y purinoceptor 4 [5]; in experiment [6]) was inactive.
